High-throughput results deposited in PubChem BioAssay by Sanford-Burnham Center for Chemical Genomics.
Rows were chosen to be rich in hits. Some 2.3% of all compounds tested hit in one or more screens of this group.
MT1-MMP act inh: inhibitors of human MT1-MMP activation. HT1080 RFP-PRO-GFP cells, GFP/RFP ratio fluorescence, overnight; percent of plate control window, DMSO zero. 360,000 compounds, 0.061% hits. P50281. GFP/RFP ratio change, % at 20 µM;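 active means GFP/RFP ratio change of at least 30% with cell ATP level not reduced by more than half and red fluorescence within 50% of control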
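Compound: 20 µM single dose, 1% DMSO / System: HT1080 RFP-PRO-GFP cells / Controls: DMSO and RFP-L50D-GFP cell wells / Read-out basis: GFP/RFP fluorescence ratio / Schedule: overnight compound exposure at 37 °C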
SKN-1 block: inhibitors of C. elegans SKN-1. 360,000 compounds, 0.49% hits. inhibition, % at 21.8 µM. C. elegans VP596 Pgst-4::GFP/RFP ratio, acrylamide-induced, 24 h;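 active means interference check ratio from 0.5 to 1.5 plus GFP to RFP signal ratio inhibition reaching or exceeding a fixed threshold, cut at about 30% in these data, passing the limit was not always enough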
ATG4B inh: ATG4B (human) cysteine protease inhibition. Q9Y4P1. ATG4B cleavage of LC3-PLA2, NBD-HPC fluorescence, 1 h. inhibition, % at 8.33 µM. 340,000 compounds, 0.51% hits; in the data active means inhibition above about 40%
Target sequence (Q9Y4P1 whole entry, looked up): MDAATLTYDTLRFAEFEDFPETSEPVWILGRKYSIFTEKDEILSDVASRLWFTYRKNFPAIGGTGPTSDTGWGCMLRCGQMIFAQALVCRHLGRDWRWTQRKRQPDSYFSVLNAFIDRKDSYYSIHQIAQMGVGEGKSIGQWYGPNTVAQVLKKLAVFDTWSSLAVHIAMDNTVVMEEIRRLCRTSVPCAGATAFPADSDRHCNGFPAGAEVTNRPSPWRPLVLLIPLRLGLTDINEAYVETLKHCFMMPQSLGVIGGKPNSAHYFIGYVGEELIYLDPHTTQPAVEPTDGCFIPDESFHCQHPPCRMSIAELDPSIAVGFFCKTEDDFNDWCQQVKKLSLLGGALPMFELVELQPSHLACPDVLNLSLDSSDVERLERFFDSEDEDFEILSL
MPTP inh: inhibitors of mitochondrial permeability transition pore. isolated mouse mitochondria, Ca2+ swelling absorbance, 30 min. 360,000 compounds, 1.4% hits. inhibition, % at 10 µM. AID 602449;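 active means inhibition of 50% or more, scaled per plate between neutral and stimulator controls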;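 further: 0% = DMSO wells given calcium and 100% = 1 mM EGTA wells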
MPTP counter: membrane potential counter-screen of mitochondrial pore inhibitors | 5,000 compounds, 78% hits | isolated mitochondria, Rhodamine 123 fluorescence | shares compounds with MPTP inh | inhibition, % at 10 µM | AID 624504; in the data active means inhibition above about 22%;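 further: 0% = DMSO vehicle and 100% = positive control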
MPTP swell DR: MPTP inhibition, dose response swelling confirmation; shares compounds with MPTP inh; isolated mitochondria swelling, absorbance; IC50, µM; 780 compounds, 58% hits; in the data active means IC50 below about 20 µM
MPTP counter DR: counter-screen for mitochondrial permeability transition pore inhibitors, dose response | IC50, µM | 780 compounds, 49% hits | isolated mitochondria counterscreen, fluorescence read-out | shares compounds with MPTP inh; in the data active means IC50 below about 80 µM
Starred values were filed as active, the others as inactive.

What do the screens show for `Cc1c(NS(=O)(=O)c2ccccc2)ccc([N+](=O)[O-])c1Cl`?
MT1-MMP act inh: 4; SKN-1 block: 12; ATG4B inh: 8; MPTP inh: 98*; MPTP counter: 90*

How did Cc1ccc(OC(=O)N(C)C[C@@H]2OCc3cnnn3CCCC(=O)N([C@@H](C)CO)C[C@@H]2C)cc1 do in these assays?
MT1-MMP act inh: 2; SKN-1 block: -26; MPTP inh: -1

How did CC(C)(C)c1cc(C=C(C#N)C#N)cc(C(C)(C)C)c1O do in these assays?
MT1-MMP act inh: 5; SKN-1 block: 42*; ATG4B inh: 1; MPTP inh: 108*; MPTP counter: 89*

What do the screens show for `O=C(Nc1ccc(Cl)cc1)OC1CN2CCC1CC2` (stereo not given)?
MT1-MMP act inh: 0; SKN-1 block: 6; ATG4B inh: 5; MPTP inh: 78*; MPTP counter: 93*

How did CCOC(=O)c1cc2cc(OC)ccc2n1C1CCN(Cc2ccccc2)CC1 do in these assays?
MT1-MMP act inh: 2; SKN-1 block: 10; MPTP inh: 4

How did c1ccc2c(N3CCNCC3)cccc2c1 do in these assays?
MT1-MMP act inh: -9; SKN-1 block: -19; ATG4B inh: 4; MPTP inh: 70*; MPTP counter: -5; MPTP swell DR: 19*; MPTP counter DR: >80

What do the screens show for `S=C(NCCc1ccccc1)N1Cc2cc(N3CCCCC3)ccc2-n2nncc2C1`?
MT1-MMP act inh: -4; SKN-1 block: 19; MPTP inh: 4

Results for CC(C)CCNC(=O)c1cc(C(=O)c2cc(Br)ccc2O)cn(CCC(C)C)c1=O ?
MT1-MMP act inh: -21; SKN-1 block: 3; ATG4B inh: 6; MPTP inh: 93*; MPTP counter: 7; MPTP swell DR: >100; MPTP counter DR: <2.5*

What do the screens show for `Oc1ccc(Cl)c(Cl)c1`?
MT1-MMP act inh: -1; SKN-1 block: 4; ATG4B inh: 9; MPTP inh: 2

Results for CCc1ccc(CN2CCN(Cc3ccc(SC)cc3)CC2)cc1 ?
MT1-MMP act inh: -1; SKN-1 block: -10; ATG4B inh: -6; MPTP inh: 56*; MPTP counter: -7; MPTP swell DR: inactive; MPTP counter DR: 45*

How did Cc1cc2c(C(C)C)c(O)c(O)c(C=O)c2c(O)c1-c1c(C)cc2c(C(C)C)c(O)c(O)c(C=O)c2c1O do in these assays?
MT1-MMP act inh: 18; SKN-1 block: 10; MPTP inh: 85*; MPTP counter: 19

How did O=C(CF)NC(NC(=S)Nc1cccc([N+](=O)[O-])c1)C(Cl)(Cl)Cl (stereo not given) do in these assays?
MT1-MMP act inh: -1; SKN-1 block: 1; ATG4B inh: -19; MPTP inh: 79*; MPTP counter: 92*

What do the screens show for `CCN(CC)c1ccc(CNCCc2ccc(F)cc2)cc1`?
MT1-MMP act inh: 1; SKN-1 block: 2; ATG4B inh: 0; MPTP inh: 8

Results for CC(C)(C)C1(CCO)C(=O)NC(=S)NC1=O ?
MT1-MMP act inh: 2; SKN-1 block: 6; ATG4B inh: -1; MPTP inh: -2

What do the screens show for `O=C1NC(=S)SC1=Cc1ccc(N(CCCl)CCCl)cc1`?
MT1-MMP act inh: -120; SKN-1 block: 32; ATG4B inh: 16; MPTP inh: 53*; MPTP counter: 67*

How did O=C(c1cc(C(=O)NCc2ccccc2)c(=O)n(Cc2ccccc2)c1)c1cc(Cl)ccc1O do in these assays?
MT1-MMP act inh: -3; SKN-1 block: 17; ATG4B inh: 15; MPTP inh: 82*; MPTP counter: 75*

Results for O=C(Nc1ccccc1Cl)OC1CN2CCC1CC2 (stereo not given) ?
MT1-MMP act inh: -1; SKN-1 block: 3; ATG4B inh: 17; MPTP inh: 0

Results for CCOC(=O)C1(CCc2ccccc2)CCN(Cc2ccc3c(c2)OCCO3)CC1 ?
MT1-MMP act inh: 5; SKN-1 block: 9; ATG4B inh: 9; MPTP inh: 28

Results for CCOC(=O)C1(CCOc2ccccc2)CCN(Cc2ccc(C)s2)CC1 ?
MT1-MMP act inh: -2; SKN-1 block: 2; ATG4B inh: 3; MPTP inh: 65*; MPTP counter: 82*

How did Oc1cc(Cl)c(Cl)c(Cl)c1 do in these assays?
MT1-MMP act inh: -5; SKN-1 block: 11; ATG4B inh: 6; MPTP inh: 95*; MPTP counter: 87*

What do the screens show for `O=[N+]([O-])c1ccc(N2CCCCC2)c2ncccc12`?
MT1-MMP act inh: 7; SKN-1 block: 17; ATG4B inh: -7; MPTP inh: -4

Results for O=C(Nc1cccc(Cl)c1)OC1CN2CCC1CC2 (stereo not given) ?
MT1-MMP act inh: -4; SKN-1 block: -12; ATG4B inh: -3; MPTP inh: 92*; MPTP counter: 88*

What do the screens show for `C[C@]12CCC3C(CC[C@H]4C[C@H](OC(=O)c5cccnc5)CC[C@]34C)C1CCC2=O` (stereo not given in full)?
MT1-MMP act inh: 5; SKN-1 block: 11; ATG4B inh: 10; MPTP inh: 2

What do the screens show for `O=C(O)CCCc1ccc(N(CCCl)CCCl)cc1`?
MT1-MMP act inh: 1; SKN-1 block: -7; ATG4B inh: -5; MPTP inh: -2

What do the screens show for `CC(=O)OC1C(O)C2=C3C4(C)C1C(C)(C)C(=O)CC4C3(O)C(OC(C)=O)C1(CC1C)C2=O` (stereo not given)?
MT1-MMP act inh: -3; SKN-1 block: -18; MPTP inh: -1

What do the screens show for `CCC12CN3CC(CC)(CN(C1)C3c1cccnc1)C2=O` (stereo not given)?
MT1-MMP act inh: 1; SKN-1 block: 13; ATG4B inh: -3; MPTP inh: -4

Results for Oc1cc(Cl)c(Cl)c(Cl)c1Cl ?
MT1-MMP act inh: -1; SKN-1 block: 3; ATG4B inh: 13; MPTP inh: 79*; MPTP counter: 99*

What do the screens show for `O=C1N(c2ccc(Cl)cc2)C(c2cccnc2)N2CCCN12` (stereo not given)?
MT1-MMP act inh: 6; SKN-1 block: -10; ATG4B inh: 3; MPTP inh: 67*; MPTP counter: 104*

What do the screens show for `O=[N+]([O-])c1ccc(N2CCCC(C(F)(F)F)C2)c2ccncc12` (stereo not given)?
MT1-MMP act inh: -6; SKN-1 block: 3; ATG4B inh: 2; MPTP inh: 77*; MPTP counter: 90*

How did CC(C)(C)n1nnnc1C(c1cccc2ccccc12)N1CCC2(CC1)C(=O)NCN2c1ccccc1 (stereo not given) do in these assays?
MT1-MMP act inh: -7; SKN-1 block: 6; MPTP inh: 2
